17 molecules from ChEMBL document CHEMBL5036309, “Orally Active Peptide Vector Allows Using Cannabis to Fight Pain While Avoiding Side Effects” (J Med Chem, 2021) can be followed below.

Calls of active or inactive are those of the source. No cut-off for these calls is given here. Square brackets hold non-standard residues; d marks the D form. Peptide text beside a SMILES is read from it.

In assay [1] the test system is BEND3. Put plainly: Induction of BBB translocation in mouse BEND3 cells measured after 24 hrs by fluorescence analysis. The format is functional, cell-based. In short, it runs like this: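 5(6)-Carboxyfluorescein-labeled peptides were applied to a transwell BBB model of bEnd.3 cells. Translocation (%) was measured as fluorescence in the basolateral chamber after 24 h, with a trans-BBB peptide as positive control. Barrier integrity was checked afterward by FD4 dextran permeability. Mean ± SEM, n = 3–6, independent cultures on different days.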

Assay [2] deals with HEK293T. Put plainly: Inhibition of human c-YFP fused CB1R/n-YFP fused 5HT2A receptor heterodimer formation expressed in HEK293T cells assessed as decrease in forskolin induced cAMP level preincubated for 15 mins forskolin and DOI stimulation and measured after 15 mins by HTRF assay. The format is cell-based. The following applies: time 30.0 min. On the technique in general: Cyclic AMP is a second messenger, typically raised through Gs and lowered through Gi signalling.

Assay [3] deals with HEK293T. Nature of the assay: Inhibition of human c-YFP fused CB1R/n-YFP fused 5HT2A receptor heterodimer formation expressed in HEK293T cells assessed as decrease in forskolin induced cAMP level preincubated for 15 mins forskolin and WIN 55,212-2 stimulation and measured after 15 mins by HTRF assay. The assay is classed as cell-based. The following applies: time 30.0 min.
Assay [4] has as its system HEK293T. Nature of the assay: Inhibition of human c-YFP fused CB1R/n-YFP fused 5HT2A receptor heterodimer formation expressed in HEK293T cells assessed as increase in pERK level preincubated for 15 mins followed by WIN 55,212-2 stimulation for 7 mins by microplate reader method. The format is cell-based. To be noted: time 22.0 min.
Assay [5] concerns HEK293T. Nature of the assay: Inhibition of human c-YFP fused CB1R/n-YFP fused 5HT2A receptor heterodimer formation expressed in HEK293 cells assessed as increase in pERK level preincubated for 15 mins followed by DOI stimulation for 7 mins by microplate reader method. The format is cell-based. The following applies: time 22.0 min.
The subject of assay [6] is HEK293T. Nature of the assay: Inhibition of human c-YFP fused CB1R/n-YFP fused 5HT2A receptor heterodimer formation transfected in human HEK293T cells at 4 uM incubated for 4 hrs by BIFC assay. The format is cell-based. The essentials:
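HEK-293T cells were cotransfected 48 h with 5HT2AR-cYFP and CB1R-nYFP (4 μg cDNA each, polyethylenimine), then treated with 4 μM peptide or vehicle for 4 h at 37 °C. Reconstituted YFP Venus was read on 20 μg protein at 530 nm emission with 400 nm excitation, minus the fluorescence of non-expressing cells. Mean ± SEM, n = 10–30.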

As to `CC[C@@H](C)[C@@H](NC(=O)CNC(=O)[C@@H](C)NC(=O)[C@H](Cc1c[nH]c2ccccc12)NC(=O)[C@H](CC(C)C)NC(=O)[C@@H](NC(=O)[C@H](Cc1ccc(O)cc1)NC(=O)[C@H](CCSC)NC(=O)[C@H](Cc1ccc(O)cc1)NC(=O)[C@H](C)NC(=O)[C@H](Cc1ccc(O)cc1)NC(=O)[C@@H](N)C(C)C)[C@@H](C)CC)C(=O)N[C@H](CC(C)C)C(=O)N[C@H](CCCCN)C(=O)N[C@H](CCCNC(=N)N)C(=O)N[C@H](Cc1c[nH]c2ccccc12)C(N)=O` (H-VYAYMYILW[dA]G[dI][dL][dK][dR][dW]-NH2), the result in assay [1] was Active. The inhibition entry in assay [2], in assay [3], in assay [4] and in assay [5] was “Active” each time.
For the molecule `CC[C@H](C)[C@H](NC(=O)[C@H](CC(C)C)NC(=O)[C@@H](NC(=O)[C@H](CC(C)C)NC(=O)[C@@H](NC(=O)[C@H](CCCCN)NC(=O)[C@@H](CCCCN)NC(=O)[C@@H](CO)NC(=O)[C@@H](CCCCN)NC(=O)[C@@H](CO)NC(=O)[C@@H](CCCCN)NC(=O)[C@H](N)CO)[C@@H](C)O)C(C)C)C(=O)N[C@@H](CC(C)C)C(=O)N[C@H](C(=O)N[C@H](C(N)=O)C(C)C)C(C)C` (H-[dS][dK][dS][dK][dS][dK]KTLVLILVV-NH2), the outcome in assay [1] was Active. For the same molecule, the inhibition entry in assay [2], in assay [3], in assay [4] and in assay [5] was “Active” in each case.
For the molecule `CC[C@H](C)[C@H](NC(=O)[C@@H](NC(=O)[C@@H]1CCCN1C(=O)[C@H](CC(N)=O)NC(=O)[C@@H](NC(=O)[C@@H](NC(=O)[C@H](CO)NC(=O)[C@H](CC(N)=O)NC(=O)[C@H](CC(C)C)NC(=O)[C@H](CC(C)C)NC(=O)[C@H](CS)NC(=O)[C@H](CC(C)C)NC(=O)[C@H](CCSC)NC(=O)[C@H](CO)NC(=O)[C@H](CS)NC(=O)[C@H](Cc1ccccc1)NC(=O)[C@H](C)NC(=O)[C@H](Cc1ccccc1)NC(=O)[C@@H](NC(=O)[C@@H](NC(=O)[C@H](CCCCN)NC(=O)[C@@H](NC(=O)[C@@H](N)CC(C)C)[C@@H](C)CC)[C@@H](C)O)C(C)C)[C@@H](C)O)C(C)C)[C@@H](C)CC)C(=O)N[C@@H](Cc1ccc(O)cc1)C(=O)N[C@@H](C)C(=O)N[C@@H](CC(C)C)C(=O)N[C@@H](CCCNC(=N)N)C(=O)NCC(=O)N[C@@H](CCCNC(=N)N)C(=O)N[C@@H](CCCCN)C(=O)N[C@@H](CCCCN)C(=O)N[C@@H](CCCNC(=N)N)C(=O)N[C@@H](CCCNC(=N)N)C(=O)N[C@@H](CCC(N)=O)C(=O)N[C@@H](CCCNC(=N)N)C(=O)N[C@@H](CCCNC(=N)N)C(=O)N[C@@H](CCCNC(=N)N)C(N)=O` (H-LIKTVFAFCSMLCLLNSTVNPIIYALRGRKKRRQRRR-NH2), the inhibition result in assay [3], in assay [4], in assay [6] and in assay [5] was “inactive” throughout.
With `CC[C@@H](C)[C@@H](NC(=O)CNC(=O)[C@@H](C)N)C(=O)N[C@H](CC(C)C)C(=O)N[C@H](CCCCN)C(=O)N[C@H](CCCNC(=N)N)C(=O)N[C@H](Cc1c[nH]c2ccccc12)C(=O)N[C@@H](CCCCN)C(=O)N[C@H](C(=O)N[C@@H](CC(C)C)C(=O)N[C@H](C(=O)N[C@@H](CC(C)C)C(=O)N[C@H](C(=O)N[C@@H](CC(C)C)C(=O)N[C@H](C(=O)N[C@H](C(N)=O)C(C)C)C(C)C)[C@@H](C)CC)C(C)C)[C@@H](C)O` (H-[dA]G[dI][dL][dK][dR][dW]KTLVLILVV-NH2), the result in assay [1] was Active. In addition, the inhibition result in assay [2], in assay [3], in assay [4] and in assay [5] was “Active” throughout.
Take `Cc1c(C(=O)NN2CCCCC2)nn(-c2ccc(Cl)cc2Cl)c1-c1ccc(Cl)cc1`: the inhibition entry in assay [2], in assay [3], in assay [4] and in assay [5] was “inactive” in each case.
Regarding `COc1cccc([C@H](O)C2CCN(CCc3ccc(F)cc3)CC2)c1OC`, the inhibition result in assay [2], in assay [3], in assay [4] and in assay [5] was “inactive” each time.
Turning to H-VYAYMYILWSKSKSK-NH2, the inhibition result in assay [2], in assay [3], in assay [4] and in assay [5] was “Active” each time.
H-VYAYMYILWRKR-NH2: the inhibition entry in assay [2], in assay [3], in assay [4] and in assay [5] was “Active” each time.
As for H-SKSKSKKTLVLILVV-NH2, the inhibition entry in assay [2], in assay [3], in assay [4] and in assay [5] was “Active” in each case.
On to “H-ETYLMFWIGVTSVLLLFIVYAYMYILWGRKKRRQRRR-NH2”, for which the inhibition entry in assay [3], in assay [4], in assay [6] and in assay [5] was “Active” throughout.
With H-GRKKRRQRRRKTLVLILVV-NH2, the inhibition result in assay [2], in assay [3], in assay [4], in assay [6] and in assay [5] was “Active” in each case.
Consider H-AGILKRWKTLVLILVV-NH2, for which the inhibition result in assay [2], in assay [3], in assay [4] and in assay [5] was “Active” in each case.
`CC[C@H](C)[C@H](NC(=O)[C@H](Cc1ccc(O)cc1)NC(=O)[C@H](CCSC)NC(=O)[C@H](Cc1ccc(O)cc1)NC(=O)[C@H](C)NC(=O)[C@H](Cc1ccc(O)cc1)NC(=O)[C@@H](N)C(C)C)C(=O)N[C@@H](CC(C)C)C(=O)N[C@@H](Cc1c[nH]c2ccccc12)C(=O)N[C@H](CO)C(=O)N[C@H](CCCCN)C(=O)N[C@H](CO)C(=O)N[C@H](CCCCN)C(=O)N[C@H](CO)C(=O)N[C@H](CCCCN)C(N)=O` (H-VYAYMYILW[dS][dK][dS][dK][dS][dK]-NH2): the outcome in assay [1] was Active. Moreover, the inhibition result in assay [2], in assay [3], in assay [4] and in assay [5] was “Active” each time.
In the case of H-VYAYMYILWAGILKRW-NH2, the inhibition entry in assay [2], in assay [3], in assay [4] and in assay [5] was “Active” throughout.
On to H-RKRKTLVLILVV-NH2, for which the inhibition entry in assay [2], in assay [3], in assay [4] and in assay [5] was “Active” each time.
H-VYAYMYILWGRKKRRQRRR-NH2: the inhibition entry in assay [2], in assay [3], in assay [4], in assay [6] and in assay [5] was “Active” in each case.
Regarding “H-GRKKRRQRRRKTLVLILVVLIICWGPLLAIMVYDVF-NH2”, the inhibition result in assay [3], in assay [4], in assay [6] and in assay [5] was “Active” in each case.
